Data as given in ChEMBL document CHEMBL1649517, “Effect of MexXY overexpression on ceftobiprole susceptibility in Pseudomonas aeruginosa” (2009).
Converted amounts (≈) assume the structure as drawn.

What was measured:
[1] = tested on: Pseudomonas aeruginosa; assay: Antimicrobial activity against Pseudomonas aeruginosa isolate OC17355 by broth microdilution method; assay type: functional
In short: (§1)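 Clinical P. aeruginosa isolates, baseline and posttreatment, collected in ceftobiprole phase III clinical trials. MICs were measured by CLSI broth microdilution.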

[2] = tested on: Pseudomonas aeruginosa; assay: Antimicrobial activity against Pseudomonas aeruginosa isolate OC16830 harboring plasmid MexZ expressing mexXY gene by broth microdilution method
[3] = tested on: Pseudomonas aeruginosa; assay: Antimicrobial activity against Pseudomonas aeruginosa PAO1 harboring plasmid MexZ expressing mexXY gene by broth microdilution method; assay type: functional
In short: (§2)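 CLSI broth microdilution MIC on P. aeruginosa transformants. Plasmids (control vector pJAK16, pMexXY or cloned mexZ repressor; 200 ng) were electroporated into fresh electrocompetent cells, and transformants were selected on Mueller-Hinton plates with chloramphenicol 200 or 400 μg/ml. Cultures were kept in chloramphenicol 200 μg/ml to maintain the plasmid, with 1 mM IPTG to induce the cloned gene.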

[4] = tested on: Pseudomonas aeruginosa; assay: Antimicrobial activity against Pseudomonas aeruginosa isolate OC17355 harboring plasmid MexZ expressing mexXY gene by broth microdilution method; assay type: functional; in short: as §2
[5] = tested on: Pseudomonas aeruginosa; assay: Antimicrobial activity against Pseudomonas aeruginosa isolate OC14812 harboring plasmid JAK16 expressing mexXY gene by broth microdilution method; assay type: functional; in short: as §2
[6] = tested on: Pseudomonas aeruginosa; assay: Antimicrobial activity against Pseudomonas aeruginosa isolate OC17355 harboring plasmid JAK16 expressing mexXY gene by broth microdilution method; assay type: functional; in short: as §2
[7] = tested on: Pseudomonas aeruginosa; assay: Antimicrobial activity against Pseudomonas aeruginosa PAO1 harboring plasmid MexXY expressing mexXY gene by broth microdilution method; assay type: functional; in short: as §2
[8] = tested on: Pseudomonas aeruginosa; assay: Antimicrobial activity against Pseudomonas aeruginosa isolate OC16827 harboring plasmid MexZ expressing mexXY gene by broth microdilution method
[9] = tested on: Pseudomonas aeruginosa; assay: Antimicrobial activity against Pseudomonas aeruginosa isolate OC14552 by broth microdilution method; assay type: functional; in short: as §1
[10] = tested on: Pseudomonas aeruginosa; assay: Antimicrobial activity against Pseudomonas aeruginosa isolate OC17349 by broth microdilution method; assay type: functional; in short: as §1
[11] = tested on: Pseudomonas aeruginosa; assay: Antimicrobial activity against Pseudomonas aeruginosa isolate OC14812 by broth microdilution method; assay type: functional; in short: as §1
[12] = tested on: Pseudomonas aeruginosa; assay: Antimicrobial activity against Pseudomonas aeruginosa isolate OC14551 harboring plasmid JAK16 expressing mexXY gene by broth microdilution method; assay type: functional; in short: as §2
[13] = tested on: Pseudomonas aeruginosa; assay: Antimicrobial activity against Pseudomonas aeruginosa PAO1 harboring plasmid JAK16 expressing mexXY gene by broth microdilution method; assay type: functional; in short: as §2
[14] = tested on: Pseudomonas aeruginosa; assay: Antimicrobial activity against Pseudomonas aeruginosa isolate OC14805 by broth microdilution method; assay type: functional; in short: as §1
[15] = tested on: Pseudomonas aeruginosa; assay: Antimicrobial activity against Pseudomonas aeruginosa isolate OC16827 harboring plasmid MexXY expressing mexXY gene by broth microdilution method; assay type: functional; in short: as §2
[16] = tested on: Pseudomonas aeruginosa; assay: Antimicrobial activity against Pseudomonas aeruginosa isolate OC14812 harboring plasmid MexZ expressing mexXY gene by broth microdilution method; assay type: functional; in short: as §2
[17] = tested on: Pseudomonas aeruginosa; assay: Antimicrobial activity against Pseudomonas aeruginosa isolate OC14551 harboring plasmid MexZ expressing mexXY gene by broth microdilution method; assay type: functional; in short: as §2
[18] = tested on: Pseudomonas aeruginosa; assay: Antimicrobial activity against Pseudomonas aeruginosa isolate OC16827 harboring plasmid JAK16 expressing mexXY gene by broth microdilution method; assay type: functional; in short: as §2
[19] = tested on: Pseudomonas aeruginosa; assay: Antimicrobial activity against Pseudomonas aeruginosa isolate OC16827 by broth microdilution method; assay type: functional; in short: as §1
[20] = tested on: Pseudomonas aeruginosa; assay: Antimicrobial activity against Pseudomonas aeruginosa isolate OC16830 harboring plasmid JAK16 expressing mexXY gene by broth microdilution method; assay type: functional; in short: as §2
[21] = tested on: Pseudomonas aeruginosa; assay: Antimicrobial activity against Pseudomonas aeruginosa isolate OC16830 by broth microdilution method; assay type: functional; in short: as §1
[22] = tested on: Pseudomonas aeruginosa; assay: Antimicrobial activity against Pseudomonas aeruginosa isolate OC14551 by broth microdilution method; assay type: functional; in short: as §1
[23] = tested on: Pseudomonas aeruginosa; assay: Antimicrobial activity against Pseudomonas aeruginosa isolate OC14805 after 7 to 14 days by broth microdilution method; assay type: functional; in short: as §1
[24] = tested on: Pseudomonas aeruginosa; assay: Antimicrobial activity against Pseudomonas aeruginosa isolate OC17349 after end of treatment by broth microdilution method; assay type: functional; in short: as §1
[25] = tested on: Pseudomonas aeruginosa; assay: Antimicrobial activity against Pseudomonas aeruginosa isolate OC14552 on day 4 by broth microdilution method; assay type: functional; settings: isolate OC14552, 96 h; in short: as §1
[26] = tested on: Pseudomonas aeruginosa; assay: Antimicrobial activity against Pseudomonas aeruginosa isolate OC16827 on day 14 by broth microdilution method; assay type: functional; settings: isolate OC16827, 336 h; in short: as §1
[27] = tested on: Pseudomonas aeruginosa; assay: Antimicrobial activity against Pseudomonas aeruginosa isolate OC14551 on day 8 by broth microdilution method; settings: isolate OC14551, 192 h
[28] = tested on: Pseudomonas aeruginosa; assay: Antimicrobial activity against Pseudomonas aeruginosa isolate OC14805 after > 14 days by broth microdilution method; assay type: functional; settings: isolate OC14805, 336 h; in short: as §1
[29] = tested on: Pseudomonas aeruginosa; assay: Antimicrobial activity against Pseudomonas aeruginosa isolate OC17349 on day 4 by broth microdilution method; assay type: functional; settings: isolate OC17349, 96 h; in short: as §1
[30] = tested on: Pseudomonas aeruginosa; assay: Antimicrobial activity against Pseudomonas aeruginosa isolate OC14805 on day 4 by broth microdilution method; assay type: functional; settings: isolate OC14805, 96 h; in short: as §1
[31] = tested on: Pseudomonas aeruginosa; assay: Antimicrobial activity against Pseudomonas aeruginosa isolate OC17349 after 7 to 14 days by broth microdilution method; assay type: functional; in short: as §1
[32] = tested on: Pseudomonas aeruginosa; assay: Antimicrobial activity against Pseudomonas aeruginosa isolate OC16827 after end of treatment by broth microdilution method; assay type: functional; in short: as §1

## O=C(O)c1cn(C2CC2)c2cc(N3CCNCC3)c(F)cc2c1=O [CIPROFLOXACIN]
[1]
  MIC: 4 µg/mL (≈ 12.1 µM)
[2]
  MIC: 0.12 µg/mL (≈ 0.362 µM)
[3]
  MIC: 0.12 µg/mL (≈ 0.362 µM)
[4]
  MIC: 1 µg/mL (≈ 3.02 µM)
[5]
  MIC: 1 µg/mL (≈ 3.02 µM)
[6]
  MIC: 4 µg/mL (≈ 12.1 µM)
[7]
  MIC: 1 µg/mL (≈ 3.02 µM)
[8]
  MIC: 0.12 µg/mL (≈ 0.362 µM)
[9]
  MIC: 0.12 µg/mL (≈ 0.362 µM)
[10]
  MIC: 4 µg/mL (≈ 12.1 µM)
[11]
  MIC: 1 µg/mL (≈ 3.02 µM)

## CO/N=C(\C(=O)N[C@@H]1C(=O)N2C(C(=O)[O-])=C(C[N+]3(C)CCCC3)CS[C@H]12)c1csc(N)n1
[1]
  MIC: 8 µg/mL (≈ 16.6 µM)
[2]
  MIC: 4 µg/mL (≈ 8.32 µM)
[3]
  MIC: 1 µg/mL (≈ 2.08 µM)
[4]
  MIC: 2 µg/mL (≈ 4.16 µM)
[12]
  MIC: 16 µg/mL (≈ 33.3 µM)
[5]
  MIC: 8 µg/mL (≈ 16.6 µM)
[6]
  MIC: 8 µg/mL (≈ 16.6 µM)
[13]
  MIC: 2 µg/mL (≈ 4.16 µM)
[14]
  MIC: 2 µg/mL (≈ 4.16 µM)
[15]
  MIC: 8 µg/mL (≈ 16.6 µM)
[7]
  MIC: 8 µg/mL (≈ 16.6 µM)
[16]
  MIC: 2 µg/mL (≈ 4.16 µM)
[17]
  MIC: 4 µg/mL (≈ 8.32 µM)
[8]
  MIC: 2 µg/mL (≈ 4.16 µM)
[9]
  MIC: 4 µg/mL (≈ 8.32 µM)
[18]
  MIC: 2 µg/mL (≈ 4.16 µM)
[19]
  MIC: 2 µg/mL (≈ 4.16 µM)
[10]
  MIC: 4 µg/mL (≈ 8.32 µM)
[20]
  MIC: 8 µg/mL (≈ 16.6 µM)
[21]
  MIC: 8 µg/mL (≈ 16.6 µM)
[22]
  MIC: 8 µg/mL (≈ 16.6 µM)
[11]
  MIC: 8 µg/mL (≈ 16.6 µM)

## Nc1nc(/C(=N/O)C(=O)N[C@@H]2C(=O)N3C(C(=O)O)=C(/C=C4\CCN([C@@H]5CCNC5)C4=O)CS[C@H]23)ns1 [CEFTOBIPROLE]
[23]
  MIC: 16 µg/mL (≈ 29.9 µM)
[1]
  MIC: 16 µg/mL (≈ 29.9 µM)
[2]
  MIC: 1 µg/mL (≈ 1.87 µM)
[3]
  MIC: 1 µg/mL (≈ 1.87 µM)
[4]
  MIC: 2 µg/mL (≈ 3.74 µM)
[12]
  MIC: 16 µg/mL (≈ 29.9 µM)
[5]
  MIC: 16 µg/mL (≈ 29.9 µM)
[6]
  MIC: 8 µg/mL (≈ 15 µM)
[13]
  MIC: 4 µg/mL (≈ 7.48 µM)
[14]
  MIC: 2 µg/mL (≈ 3.74 µM)
[15]
  MIC: 16 µg/mL (≈ 29.9 µM)
[7]
  MIC: 32 µg/mL (≈ 59.9 µM)
[16]
  MIC: 2 µg/mL (≈ 3.74 µM)
[17]
  MIC: 4 µg/mL (≈ 7.48 µM)
[24]
  MIC: 16 µg/mL (≈ 29.9 µM)
[8]
  MIC: 1 µg/mL (≈ 1.87 µM)
[9]
  MIC: 4 µg/mL (≈ 7.48 µM)
[25]
  MIC: 4 µg/mL (≈ 7.48 µM)
[26]
  MIC: 16 µg/mL (≈ 29.9 µM)
[18]
  MIC: 4 µg/mL (≈ 7.48 µM)
[19]
  MIC: 4 µg/mL (≈ 7.48 µM)
[27]
  MIC: 16 µg/mL (≈ 29.9 µM)
[28]
  MIC: 16 µg/mL (≈ 29.9 µM)
[10]
  MIC: 4 µg/mL (≈ 7.48 µM)
[20]
  MIC: 16 µg/mL (≈ 29.9 µM)
[29]
  MIC: 16 µg/mL (≈ 29.9 µM)
[30]
  MIC: 4 µg/mL (≈ 7.48 µM)
[21]
  MIC: 16 µg/mL (≈ 29.9 µM)
[31]
  MIC: 16 µg/mL (≈ 29.9 µM)
[32]
  MIC: 16 µg/mL (≈ 29.9 µM)
[22]
  MIC: 16 µg/mL (≈ 29.9 µM)
[11]
  MIC: 16 µg/mL (≈ 29.9 µM)

## GENTAMICIN
[1]
  MIC: 4 µg/mL
[3]
  MIC: 0.25 µg/mL
[4]
  MIC: 0.25 µg/mL
[12]
  MIC: 8 µg/mL
[5]
  MIC: 8 µg/mL
[6]
  MIC: 16 µg/mL
[13]
  MIC: 4 µg/mL
[14]
  MIC: 2 µg/mL
[16]
  MIC: 2 µg/mL
[17]
  MIC: 4 µg/mL
[9]
  MIC: 4 µg/mL
[18]
  MIC: 4 µg/mL
[19]
  MIC: 4 µg/mL
[10]
  MIC: 4 µg/mL
[20]
  MIC: 8 µg/mL
[21]
  MIC: 8 µg/mL
[22]
  MIC: 4 µg/mL
[11]
  MIC: 8 µg/mL

## CC(C)(O/N=C(\C(=O)N[C@@H]1C(=O)N2C(C(=O)[O-])=C(C[n+]3ccccc3)CS[C@H]12)c1csc(N)n1)C(=O)O [CEFTAZIDIME]
[1]
  MIC: 4 µg/mL (≈ 7.32 µM)
[2]
  MIC: 2 µg/mL (≈ 3.66 µM)
[3]
  MIC: 1 µg/mL (≈ 1.83 µM)
[4]
  MIC: 4 µg/mL (≈ 7.32 µM)
[12]
  MIC: 4 µg/mL (≈ 7.32 µM)
[5]
  MIC: 4 µg/mL (≈ 7.32 µM)
[6]
  MIC: 4 µg/mL (≈ 7.32 µM)
[13]
  MIC: 2 µg/mL (≈ 3.66 µM)
[14]
  MIC: 2 µg/mL (≈ 3.66 µM)
[15]
  MIC: 2 µg/mL (≈ 3.66 µM)
[7]
  MIC: 1 µg/mL (≈ 1.83 µM)
[16]
  MIC: 4 µg/mL (≈ 7.32 µM)
[17]
  MIC: 4 µg/mL (≈ 7.32 µM)
[8]
  MIC: 2 µg/mL (≈ 3.66 µM)
[9]
  MIC: 4 µg/mL (≈ 7.32 µM)
[18]
  MIC: 2 µg/mL (≈ 3.66 µM)
[19]
  MIC: 2 µg/mL (≈ 3.66 µM)
[10]
  MIC: 4 µg/mL (≈ 7.32 µM)
[20]
  MIC: 2 µg/mL (≈ 3.66 µM)
[21]
  MIC: 2 µg/mL (≈ 3.66 µM)
[22]
  MIC: 4 µg/mL (≈ 7.32 µM)
[11]
  MIC: 4 µg/mL (≈ 7.32 µM)
